{"source": "ChEMBL document CHEMBL4177542", "about": "“A New Combination of a Pleuromutilin Derivative and Doxycycline for Treatment of Multidrug-Resistant Acinetobacter baumannii” (J Med Chem, 2017)", "key": {"Acinetobacter baumannii [1]": {"system": "Acinetobacter baumannii", "assay": "Synergistic antibacterial activity against Acinetobacter baumannii ATCC 19606 at 60:1 compound to doxycycline ratio after 48 hrs by resazurin dye based microdilution broth checkerboard method", "type": "functional", "details": "ATCC 19606 = CIP 70.34 = JCM 6841, 48 h", "procedure,_shortened": "(§1)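 Checkerboard broth microdilution of drug pairs in tryptic soy broth on mid-log cultures (OD 0.5), 48 h at 37 °C. Growth read by resazurin (pink growth, blue no growth). MBC is blue retained over 4 h, CFU plating where needed. ΣFIC = C_A/MIC_A + C_B/MIC_B, taken at the growth/no-growth interface wells; ΣFIC <0.5 counts as synergy.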"}, "Acinetobacter baumannii [2]": {"system": "Acinetobacter baumannii", "assay": "Bactericidal activity against Acinetobacter baumannii ATCC 19606 after 48 hrs by resazurin dye based microdilution method", "type": "functional", "details": "ATCC 19606 = CIP 70.34 = JCM 6841, 48 h, read-out: MBC99.9", "procedure,_shortened": "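A. baumannii ATCC 19606 grown in tryptic soy broth, 37 °C with shaking, to mid-log (OD 0.5). Cultures treated with serial dilutions of inhibitor (DMSO stock 1 mg/100 μL), 48 h at 37 °C. Resazurin then added, 1 h at 37 °C with shaking. MIC is the lowest concentration staying blue; MBC is blue retained over 4 h, with CFU plating if needed (99.9% kill).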"}, "Acinetobacter baumannii [3]": {"system": "Acinetobacter baumannii", "assay": "Synergistic bactericidal activity against Acinetobacter baumannii ATCC 19606 at 35:1 compound to doxycycline ratio after 48 hrs by resazurin dye based microdilution broth checkerboard method", "type": "functional", "details": "ATCC 19606 = CIP 70.34 = JCM 6841, 48 h, read-out: MBC99.9", "procedure,_shortened": "as §1"}, "Acinetobacter baumannii [4]": {"system": "Acinetobacter baumannii", "assay": "Synergistic antibacterial activity against multidrug-resistant Acinetobacter baumannii ATCC […] at 60:1 compound to doxycycline ratio after 48 hrs by resazurin dye based microdilution broth checkerboard method", "type": "functional", "details": "ATCC BAA 18002, 48 h", "procedure,_shortened": "(§2)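 Microdilution broth checkerboard of the compound combined with doxycycline, using the resazurin broth method (48 h, 37 °C, blue = no growth). ΣFIC = C_A/MIC_A + C_B/MIC_B, taken at the growth–no growth interface wells; ΣFIC below 0.5 is scored as synergy. MBC for the fixed-ratio combinations read as the 4 h resazurin endpoint.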"}, "Klebsiella pneumoniae [5]": {"system": "Klebsiella pneumoniae", "assay": "Synergistic antibacterial activity against Klebsiella pneumoniae ATCC 8047 at 60:1 compound to doxycycline ratio after 48 hrs by resazurin dye based microdilution broth checkerboard method", "type": "functional", "details": "ATCC 8047, 48 h", "procedure,_shortened": "as §1"}, "Klebsiella pneumoniae [6]": {"system": "Klebsiella pneumoniae", "assay": "Synergistic bactericidal activity against Klebsiella pneumoniae ATCC 8047 at 35:1 compound to doxycycline ratio after 48 hrs by resazurin dye based microdilution broth checkerboard method", "type": "functional", "details": "ATCC 8047, 48 h, read-out: MBC99.9", "procedure,_shortened": "as §2"}, "Escherichia coli [7]": {"system": "Escherichia coli", "assay": "Synergistic antibacterial activity against Escherichia coli ATCC 10798 at 35:1 compound to doxycycline ratio after 48 hrs by resazurin dye based microdilution broth checkerboard method", "type": "functional", "details": "ATCC 10798, 48 h", "procedure,_shortened": "as §1"}, "Escherichia coli [8]": {"system": "Escherichia coli", "assay": "Synergistic bactericidal activity against Escherichia coli ATCC 10798 at 35:1 compound to doxycycline ratio after 48 hrs by resazurin dye based microdilution broth checkerboard method", "type": "functional", "details": "ATCC 10798, 48 h, read-out: MBC99.9", "procedure,_shortened": "as §1"}, "Escherichia coli [9]": {"system": "Escherichia coli", "assay": "Synergistic antibacterial activity against Escherichia coli ATCC 10798 at 2:1 compound to doxycycline ratio after 48 hrs by resazurin dye based microdilution broth checkerboard method", "type": "functional", "details": "ATCC 10798, 48 h", "procedure,_shortened": "as §1"}, "Escherichia coli [10]": {"system": "Escherichia coli", "assay": "Synergistic bactericidal activity against Escherichia coli ATCC 10798 at 2:1 compound to doxycycline ratio after 48 hrs by resazurin dye based microdilution broth checkerboard method", "type": "functional", "details": "ATCC 10798, 48 h, read-out: MBC99.9", "procedure,_shortened": "as §1"}, "Escherichia coli [11]": {"system": "Escherichia coli", "assay": "Growth inhibition of Escherichia coli ATCC 10798 after 48 hrs by resazurin dye based microdilution method", "type": "functional", "details": "ATCC 10798, 48 h", "procedure,_shortened": "(§3)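 Broth microdilution in tryptic soy broth. Mid-log cultures (OD600 0.5) treated with serial dilutions from a DMSO stock (1 mg per 100 μL) for 48 h at 37 °C. Resazurin (stock 0.02%) then added for 1 h at 37 °C. MIC is the lowest concentration staying blue; MBC is blue retained over 4 h (99.9% kill), with CFU plating when needed.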"}, "Pseudomonas aeruginosa [12]": {"system": "Pseudomonas aeruginosa", "assay": "Synergistic bactericidal activity against Pseudomonas aeruginosa ATCC 27853 at 35:1 compound to doxycycline ratio after 48 hrs by resazurin dye based microdilution broth checkerboard method", "type": "functional", "details": "ATCC 27853, 48 h, read-out: MBC99.9", "procedure,_shortened": "as §1"}, "Pseudomonas aeruginosa [13]": {"system": "Pseudomonas aeruginosa", "assay": "Growth inhibition of Pseudomonas aeruginosa ATCC 27853 after 48 hrs by resazurin dye based microdilution method", "type": "functional", "details": "ATCC 27853, 48 h", "procedure,_shortened": "as §3"}, "Pseudomonas aeruginosa [14]": {"system": "Pseudomonas aeruginosa", "assay": "Bactericidal activity against Pseudomonas aeruginosa ATCC 27853 after 48 hrs by resazurin dye based microdilution method", "type": "functional", "details": "ATCC 27853, 48 h, read-out: MBC99.9", "procedure,_shortened": "as §3"}, "Staphylococcus aureus [15]": {"system": "Staphylococcus aureus", "assay": "Synergistic antibacterial activity against Staphylococcus aureus ATCC 25923 at 2:1 compound to doxycycline ratio after 48 hrs by resazurin dye based microdilution broth checkerboard method", "type": "functional", "details": "ATCC 25923, 48 h", "procedure,_shortened": "as §1"}, "Staphylococcus aureus [16]": {"system": "Staphylococcus aureus", "assay": "Growth inhibition of Staphylococcus aureus ATCC 25923 after 48 hrs by resazurin dye based microdilution method", "type": "functional", "details": "ATCC 25923, 48 h", "procedure,_shortened": "as §3"}, "[17]": {"system": "Mycobacterium tuberculosis", "assay": "Bactericidal activity against Mycobacterium tuberculosis H37Rv after 48 hrs by resazurin dye based microdilution method", "type": "functional", "details": "read-out: MBC99.9"}, "Acinetobacter baumannii [18]": {"system": "Acinetobacter baumannii", "assay": "Potentiation of doxycycline-induced antimicrobial activity against Acinetobacter baumannii ATCC 19606 at 0.78 ug/ml in presence of 0.025 ug/ml doxycycline by microdilution broth checkerboard method", "type": "functional, ATCC 19606 = CIP 70.34 = JCM 6841", "procedure,_shortened": "(§4)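 A. baumannii ATCC 19606 in a broth microdilution checkerboard with doxycycline, 96 concentration combinations. ΣFIC = C_A/MIC_A + C_B/MIC_B, taken for wells at the growth/no-growth interface; ΣFIC <0.5 counts as synergy.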"}, "Acinetobacter baumannii [19]": {"system": "Acinetobacter baumannii", "assay": "Potentiation of doxycycline-induced antimicrobial activity against Acinetobacter baumannii ATCC 19606 at 1.56 ug/ml in presence of 0.025 ug/ml doxycycline by microdilution broth checkerboard method", "type": "functional, ATCC 19606 = CIP 70.34 = JCM 6841", "procedure,_shortened": "as §4"}, "[20]": {"assay": "Half life in Sprague-Dawley rat liver microsomes at 500 ng/ml by LC/MS analysis", "type": "ADME, microsome", "procedure,_shortened": "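Pooled Sprague-Dawley rat liver microsomes at 1 mg/mL protein in 100 mM phosphate, pH 7.4. Compound at 500 ng/mL final; verapamil as positive control. Pre-equilibrated 5 min at 37 °C, then 1 mM NADPH added. Triplicate samples at 0, 5, 10, 20, 30, 45 and 60 min, quenched in 4 volumes of cold methanol, analysed by LC-MS.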"}, "Vero": {"system": "Vero", "assay": "Cytotoxicity against African green monkey Vero cells after 72 hrs by MTT assay", "type": "cell-based, Chlorocebus sabaeus", "details": "Chlorocebus sabaeus, Vero, 72 h; read-out: IC50", "procedure,_shortened": "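Vero (ATCC CCL-81) cells in Eagle's MEM with 10% FBS and penicillin-streptomycin, in 96-well plates. Serial dilutions from 0.78 to 200 μg/mL. Tunicamycin, colistin or tobramycin as controls on each plate. Viability by MTT, giving IC50.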"}, "[21]": {"assay": "Solubility of the compound in water at 10 mg after 24 hrs by HPLC based shake flask method", "type": "physicochemical"}}, "data": [{"smiles": "C=C[C@]1(C)C[C@@H](OC(=O)CSC(C)(C)CNC(=O)[C@H](N)C(C)C)[C@]2(C)[C@H](C)CC[C@]3(CC[C@@H](O)[C@H]32)[C@@H](C)[C@@H]1O", "values": [{"measurement": "MIC", "setting": "Acinetobacter baumannii [1]", "value": 0.5, "unit": "µg/mL"}, {"measurement": "MBC", "setting": "Acinetobacter baumannii [2]", "value": "3.13 to 6.25", "unit": "µg/mL"}, {"measurement": "MBC", "setting": "Acinetobacter baumannii [3]", "value": 2, "unit": "µg/mL"}, {"measurement": "MIC", "setting": "Acinetobacter baumannii [4]", "value": 1.56, "unit": "µg/mL"}, {"measurement": "MIC", "setting": "Klebsiella pneumoniae [5]", "value": 1.56, "unit": "µg/mL"}, {"measurement": "MBC", "setting": "Klebsiella pneumoniae [6]", "value": 1.56, "unit": "µg/mL"}, {"measurement": "MIC", "setting": "Escherichia coli [7]", "value": 0.25, "unit": "µg/mL"}, {"measurement": "MBC", "setting": "Escherichia coli [8]", "value": 1.56, "unit": "µg/mL"}, {"measurement": "MIC", "setting": "Escherichia coli [9]", "value": 0.25, "unit": "µg/mL"}, {"measurement": "MBC", "setting": "Escherichia coli [10]", "value": 1.56, "unit": "µg/mL"}, {"measurement": "MIC", "setting": "Escherichia coli [11]", "value": 3.13, "unit": "µg/mL"}, {"measurement": "MBC", "setting": "Pseudomonas aeruginosa [12]", "value": 25, "unit": "µg/mL"}, {"measurement": "MIC", "setting": "Pseudomonas aeruginosa [13]", "value": "> 25", "unit": "µg/mL"}, {"measurement": "MBC", "setting": "Pseudomonas aeruginosa [14]", "value": "> 25", "unit": "µg/mL"}, {"measurement": "MIC", "setting": "Staphylococcus aureus [15]", "value": 12.5, "unit": "µg/mL"}, {"measurement": "MIC", "setting": "Staphylococcus aureus [16]", "value": 12.5, "unit": "µg/mL"}, {"measurement": "MBC", "setting": "[17]", "value": 6.25, "unit": "µg/mL"}, {"measurement": "fractional inhibitory concentration index (FICI)", "setting": "Acinetobacter baumannii [18]", "value": "0.25 - 0.37"}, {"measurement": "fractional inhibitory concentration index (FICI)", "setting": "Acinetobacter baumannii [19]", "value": 0.38}, {"measurement": "t1/2", "setting": "[20]", "value": "> 1", "unit": "h"}, {"measurement": "IC50", "setting": "Vero", "value": 45.3, "unit": "µg/mL"}, {"measurement": "solubility", "setting": "[21]", "value": "Soluble"}]}]}
